Measured values reported in ChEMBL document CHEMBL5252633, “Quinazolinone-1,2,3-triazole-acetamide conjugates as potent α-glucosidase inhibitors: synthesis, enzyme inhibition, kinetic analysis, and molecular docking study” (RSC Med Chem, 2023).
Activity calls are given as the source filed them. The calls are words filed in the database; no cut-off is given here.

Experiments:
[1] = molecular target: T1, Pancreatic triacylglycerol lipase (Homo sapiens, UniProt P16233); test: Inhibition of pancreatic lipase (unknown origin)
T1 sequence (P16233 whole entry): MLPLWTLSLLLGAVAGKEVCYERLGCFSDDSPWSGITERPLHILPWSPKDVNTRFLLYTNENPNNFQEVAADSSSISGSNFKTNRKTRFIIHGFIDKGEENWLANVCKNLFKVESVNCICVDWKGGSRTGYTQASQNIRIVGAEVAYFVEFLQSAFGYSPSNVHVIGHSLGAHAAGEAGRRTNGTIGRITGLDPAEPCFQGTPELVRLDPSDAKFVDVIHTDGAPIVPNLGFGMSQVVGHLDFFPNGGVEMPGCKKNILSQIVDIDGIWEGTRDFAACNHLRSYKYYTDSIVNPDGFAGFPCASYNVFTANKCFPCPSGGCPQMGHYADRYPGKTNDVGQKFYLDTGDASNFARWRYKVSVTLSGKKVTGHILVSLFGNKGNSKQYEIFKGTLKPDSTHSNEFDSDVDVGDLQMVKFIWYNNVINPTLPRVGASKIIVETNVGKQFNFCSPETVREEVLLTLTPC

[2] = molecular target: T2, Alpha-glucosidase (Saccharomyces cerevisiae S288c, UniProt P53341+P38158+P07265); test: Inhibition of Saccharomyces cerevisiae alpha-glucosidase using p-nitrophenyl-alpha D-glucopyranoside as substrate preincubated for 15 mins followed by substrate addition and measured after 20 mins by spectrophotometer assay; assay type: protein assay
[3] = molecular target: T2, Alpha-glucosidase; test: Inhibition of Saccharomyces cerevisiae alpha-glucosidase assessed as inhibition constant using p-nitrophenyl-alpha D-glucopyranoside as substrate preincubated for 15 mins followed by substrate addition and measured after 20 mins by Lineweaver-burk plot analysis; assay type: protein assay
[4] = molecular target: Maltase-glucoamylase (Homo sapiens) (UniProt O43451); test: Inhibition of alpha-glucosidase (unknown origin) assessed as increase in Km using p-nitrophenyl-alpha D-glucopyranoside as substrate by Lineweaver-Burk plot analysis
Method in brief: (§1)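 Initial rates were measured with p-nitrophenyl α-D-glucopyranoside at 1–16 mM and inhibitor at 0, 1.2, 2.4 and 4.8 μM. Lineweaver–Burk plots (1/V against 1/[S]) at each inhibitor level gave Km and Vmax. Ki was estimated from a plot of Km against inhibitor concentration.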

[5] = molecular target: Maltase-glucoamylase (Homo sapiens) (UniProt O43451); test: Inhibition of alpha-glucosidase (unknown origin) assessed as change in Vmax using p-nitrophenyl-alpha D-glucopyranoside as substrate by Lineweaver-Burk plot analysis; method in brief: as §1

Sequence of Maltase-glucoamylase (Homo sapiens) (O43451 whole entry, looked up): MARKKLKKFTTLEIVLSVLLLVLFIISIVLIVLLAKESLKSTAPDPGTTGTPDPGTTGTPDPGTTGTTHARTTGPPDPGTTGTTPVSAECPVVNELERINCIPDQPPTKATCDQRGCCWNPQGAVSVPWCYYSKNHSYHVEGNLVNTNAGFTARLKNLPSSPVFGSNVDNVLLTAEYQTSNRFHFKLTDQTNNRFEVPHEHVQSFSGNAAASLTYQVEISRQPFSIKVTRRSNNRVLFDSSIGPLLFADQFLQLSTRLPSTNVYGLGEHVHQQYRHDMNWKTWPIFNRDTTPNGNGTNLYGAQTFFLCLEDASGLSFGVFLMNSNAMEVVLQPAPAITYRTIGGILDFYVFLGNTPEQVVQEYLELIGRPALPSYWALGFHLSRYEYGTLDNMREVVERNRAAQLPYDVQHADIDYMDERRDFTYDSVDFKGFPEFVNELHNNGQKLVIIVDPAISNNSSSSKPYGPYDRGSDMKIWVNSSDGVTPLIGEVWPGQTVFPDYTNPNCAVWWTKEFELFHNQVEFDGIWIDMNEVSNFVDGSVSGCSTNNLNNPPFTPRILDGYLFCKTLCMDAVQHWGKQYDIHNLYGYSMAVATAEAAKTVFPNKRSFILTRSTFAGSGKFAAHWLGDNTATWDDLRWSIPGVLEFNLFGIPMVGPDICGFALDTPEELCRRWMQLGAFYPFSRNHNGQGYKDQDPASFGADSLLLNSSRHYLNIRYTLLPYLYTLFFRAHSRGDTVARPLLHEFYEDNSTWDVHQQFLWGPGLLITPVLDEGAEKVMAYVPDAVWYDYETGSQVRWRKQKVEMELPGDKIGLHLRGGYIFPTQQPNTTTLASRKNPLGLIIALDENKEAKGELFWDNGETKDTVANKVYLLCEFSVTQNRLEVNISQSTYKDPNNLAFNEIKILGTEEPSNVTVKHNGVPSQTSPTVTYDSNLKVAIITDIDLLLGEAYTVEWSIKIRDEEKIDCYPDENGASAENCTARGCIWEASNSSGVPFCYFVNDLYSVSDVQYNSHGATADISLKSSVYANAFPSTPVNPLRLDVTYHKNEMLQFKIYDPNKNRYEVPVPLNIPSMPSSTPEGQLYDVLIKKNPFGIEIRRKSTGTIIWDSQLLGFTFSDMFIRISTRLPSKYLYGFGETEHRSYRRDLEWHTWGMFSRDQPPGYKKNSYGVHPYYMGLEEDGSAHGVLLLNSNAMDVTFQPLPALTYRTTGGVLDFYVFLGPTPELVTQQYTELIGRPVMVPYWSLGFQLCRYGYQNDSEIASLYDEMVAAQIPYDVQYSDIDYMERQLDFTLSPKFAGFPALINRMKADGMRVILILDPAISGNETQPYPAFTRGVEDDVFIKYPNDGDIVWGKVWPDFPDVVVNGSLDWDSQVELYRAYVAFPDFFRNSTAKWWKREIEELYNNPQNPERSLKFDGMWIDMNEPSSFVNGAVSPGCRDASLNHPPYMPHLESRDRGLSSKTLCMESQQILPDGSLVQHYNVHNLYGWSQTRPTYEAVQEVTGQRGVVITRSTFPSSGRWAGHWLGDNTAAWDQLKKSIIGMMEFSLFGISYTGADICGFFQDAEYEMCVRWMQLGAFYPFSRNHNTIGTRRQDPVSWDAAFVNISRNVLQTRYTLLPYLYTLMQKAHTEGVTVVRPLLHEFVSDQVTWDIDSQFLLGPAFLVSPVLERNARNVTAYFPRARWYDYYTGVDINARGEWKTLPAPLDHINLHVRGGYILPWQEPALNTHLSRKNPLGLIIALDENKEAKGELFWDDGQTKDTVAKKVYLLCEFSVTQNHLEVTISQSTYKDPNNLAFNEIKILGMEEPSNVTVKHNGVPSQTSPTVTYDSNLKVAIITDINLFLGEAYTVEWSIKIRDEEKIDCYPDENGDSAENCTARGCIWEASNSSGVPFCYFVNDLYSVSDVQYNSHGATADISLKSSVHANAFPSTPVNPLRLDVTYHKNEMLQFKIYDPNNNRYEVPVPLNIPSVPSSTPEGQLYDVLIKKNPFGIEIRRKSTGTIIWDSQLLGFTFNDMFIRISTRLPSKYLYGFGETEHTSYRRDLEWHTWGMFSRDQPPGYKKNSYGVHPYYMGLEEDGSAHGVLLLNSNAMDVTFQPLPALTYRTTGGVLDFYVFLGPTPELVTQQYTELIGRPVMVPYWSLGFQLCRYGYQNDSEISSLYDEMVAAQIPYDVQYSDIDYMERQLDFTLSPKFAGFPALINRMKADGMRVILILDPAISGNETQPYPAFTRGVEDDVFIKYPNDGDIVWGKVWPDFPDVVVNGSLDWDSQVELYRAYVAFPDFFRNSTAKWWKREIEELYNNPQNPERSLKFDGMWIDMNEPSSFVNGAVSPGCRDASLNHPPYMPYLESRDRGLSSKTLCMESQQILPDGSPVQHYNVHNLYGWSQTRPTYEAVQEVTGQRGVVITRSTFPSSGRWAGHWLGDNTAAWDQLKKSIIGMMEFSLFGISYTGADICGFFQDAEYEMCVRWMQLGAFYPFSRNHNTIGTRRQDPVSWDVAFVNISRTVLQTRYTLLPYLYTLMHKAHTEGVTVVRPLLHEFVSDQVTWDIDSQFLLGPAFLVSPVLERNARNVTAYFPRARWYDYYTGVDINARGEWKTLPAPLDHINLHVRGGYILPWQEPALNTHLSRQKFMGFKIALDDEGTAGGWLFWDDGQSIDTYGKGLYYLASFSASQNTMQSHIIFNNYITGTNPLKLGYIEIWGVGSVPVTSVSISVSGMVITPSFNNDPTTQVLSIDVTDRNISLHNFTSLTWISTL

O=C(Cn1c(Cc2ccc(Br)cc2)nc2ccccc2c1=O)NNC(=O)c1cc2ccccc2oc1=O
IC50 [1]: 2800 nM

O=C(Cn1c(-c2ccc(Cl)cc2)nc2ccccc2c1=O)N/N=C\c1cn(-c2ccccc2)nc1-c1ccc(Br)cc1
IC50 [2]: 60.5 µM | Ki [3]: 56 µM

Cc1ccc(NC(=O)Cn2cc(COc3ccc(C4Nc5ccccc5C(=O)N4Nc4ccccc4)cc3)nn2)c(C)c1 (stereo not given)
inhibition [4]: Active | inhibition [5]: inactive
